Assay results taken from ChEMBL document CHEMBL1124003, “A pyrimidine-based "flexible" bisubstrate analogue inhibitor of human thymidylate synthase” (J Med Chem, 1988).

What was measured:
Thymidylate synthase [1] = target: T1, Thymidylate synthase (Homo sapiens, UniProt P04818); experiment: Inhibition of human thymidylate synthase at 40 uM concentration of 5,10-CH2-H4PteGlu5
Procedure, shortened: (§1)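 TS purified ~1350-fold (specific activity 17.4 units/mg) from human acute myeloblastic leukemia cell pellet; tritium-release assay with [5-3H]dUMP, started by enzyme addition, 45 or 60 min incubation. Ki from varying dUMP, 5,10-CH2-H4PteGlu or 5,10-CH2-H4PteGlu5 at several fixed inhibitor levels; fixed cosubstrate 28 µM dUMP or 600 µM CH2-H4PteGlu (40 µM pentaglutamate); duplicate/triplicate, repeated.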
Target sequence in this assay (P04818 whole entry): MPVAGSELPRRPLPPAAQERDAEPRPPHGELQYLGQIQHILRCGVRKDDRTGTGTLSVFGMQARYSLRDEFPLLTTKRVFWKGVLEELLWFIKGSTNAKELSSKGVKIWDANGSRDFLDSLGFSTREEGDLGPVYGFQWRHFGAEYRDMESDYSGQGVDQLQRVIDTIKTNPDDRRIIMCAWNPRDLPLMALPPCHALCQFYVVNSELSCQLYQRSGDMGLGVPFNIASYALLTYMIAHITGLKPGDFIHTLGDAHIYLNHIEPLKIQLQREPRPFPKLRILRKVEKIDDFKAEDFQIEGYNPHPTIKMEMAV

Thymidylate synthase [2] = target: T1, Thymidylate synthase; experiment: Inhibition of human thymidylate synthase at 600 uM concentration of 5,10-CH2-H4PteGlu; procedure, shortened: as §1
Target sequence in this assay (P04818 whole entry): as above

Thymidylate synthase [3] = target: T1, Thymidylate synthase; experiment: Mixed inhibition of the human thymidylate synthase at 28 uM of 5,10-CH2-H4PteGlu5; procedure, shortened: as §1
Target sequence in this assay (P04818 2-313 limits assumed): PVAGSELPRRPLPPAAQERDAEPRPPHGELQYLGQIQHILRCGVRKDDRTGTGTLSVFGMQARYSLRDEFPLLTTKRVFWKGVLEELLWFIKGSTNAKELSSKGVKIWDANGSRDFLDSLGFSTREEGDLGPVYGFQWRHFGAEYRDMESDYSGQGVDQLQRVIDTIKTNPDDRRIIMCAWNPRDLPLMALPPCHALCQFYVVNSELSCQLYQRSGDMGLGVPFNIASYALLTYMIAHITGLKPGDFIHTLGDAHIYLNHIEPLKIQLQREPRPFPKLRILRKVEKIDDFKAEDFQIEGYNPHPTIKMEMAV

Thymidylate synthase [4] = target: T1, Thymidylate synthase; experiment: Competitive inhibition of the human thymidylate synthase at 28 uM as Ki(slope) of 5,10-CH2-H4PteGlu; procedure, shortened: as §1
Target sequence in this assay (P04818 whole entry): as the sequence (P04818 whole entry) above

Thymidylate synthase [5] = target: T1, Thymidylate synthase; experiment: Competitive inhibition of the human thymidylate synthase at 600 uM of 5,10-CH2-H4PteGlu
Target sequence in this assay (P04818 whole entry): as above

Thymidylate synthase [6] = target: T1, Thymidylate synthase; experiment: Competitive inhibition of the human thymidylate synthase at 600 uM as Ki(slope) of 5,10-CH2-H4PteGlu; conditions: in the assay text read “28 uM dUMP” for “600 uM”; procedure, shortened: as §1
Target sequence in this assay (P04818 whole entry): as above

| SMILES | IC50 (Thymidylate synthase [1]) [nM] | IC50 (Thymidylate synthase [2]) [nM] | Kii (Thymidylate synthase [3]) [µM] | Kis (Thymidylate synthase [3]) [µM] | Ki (Thymidylate synthase [4]) [nM] | Ki (Thymidylate synthase [5]) [nM] | Ki (Thymidylate synthase [6]) [nM] |
| --- | --- | --- | --- | --- | --- | --- | --- |
| Cc1nc(N)nc(O)c1N(CCNc1ccc(C(=O)NC(CCC(=O)O)C(=O)O)cc1)Cc1cn([C@H]2C[C@H](O)[C@@H](COP(=O)(O)O)O2)c(=O)[nH]c1=O (stereo partly drawn) | 1180 | 7300 | – | – | – | – | – |
| Cc1nc(N)nc(O)c1N(CCN(C)c1ccc(C(=O)NC(CCC(=O)O)C(=O)O)cc1)Cc1cn([C@H]2C[C@H](O)[C@@H](COP(=O)(O)O)O2)c(=O)[nH]c1=O (stereo partly drawn) | 350 | 1000 | 0.2 | 1.19 | 230 | – | – |
| Nc1nc(O)c2c(n1)CCC(CNc1ccc(C(=O)NC(CCC(=O)O)C(=O)O)cc1)N2Cc1cn([C@H]2C[C@H](O)[C@@H](COP(=O)(O)O)O2)c(=O)[nH]c1=O (stereo partly drawn) | 200 | 390 | 0.11 | 0.33 | – | 27 | 85 |
